Vif inh: blocks HIV Vif function | 0.35% of 340,000 active | inhibition, % at 7.49 µM | HEK293T cells, Vif self-association by quenched fluorescence, imaging, 24 h; in the data active = inhibition above about 50%, passing the limit was not always enough
DAGLB inh: diacylglycerol lipase beta (human) inhibition; Q8NCG7; HEK293T DAGLB membrane lysate, EnzChek fluorogenic substrate; inhibition, % at 5.17 µM; 0.059% of 340,000 active; AID 504411; in the data active = inhibition above about 34%;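 note: 0% = enzyme with vehicle and 100% = wells lacking enzyme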
NR2E3 ag-1: agonists of human NR2E3 nuclear receptor. 0.35% of 360,000 active. Q9Y5X4. inhibition of corepressor binding, % at 3.98 µM. CHO-S Gal4-NCOR/VP16-NR2E3 two-hybrid, luciferase;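 active = inhibition above the mean of all tested compounds plus 3 SD, cut at about 70% in these data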;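 note: 0% = DMSO with NR2E3 transfected cells and 100% = cells lacking NR2E3 construct; higher means lower luciferase signal from less NR2E3 corepressor binding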
Target sequence (Q9Y5X4 whole entry, looked up, the tested form may be a part): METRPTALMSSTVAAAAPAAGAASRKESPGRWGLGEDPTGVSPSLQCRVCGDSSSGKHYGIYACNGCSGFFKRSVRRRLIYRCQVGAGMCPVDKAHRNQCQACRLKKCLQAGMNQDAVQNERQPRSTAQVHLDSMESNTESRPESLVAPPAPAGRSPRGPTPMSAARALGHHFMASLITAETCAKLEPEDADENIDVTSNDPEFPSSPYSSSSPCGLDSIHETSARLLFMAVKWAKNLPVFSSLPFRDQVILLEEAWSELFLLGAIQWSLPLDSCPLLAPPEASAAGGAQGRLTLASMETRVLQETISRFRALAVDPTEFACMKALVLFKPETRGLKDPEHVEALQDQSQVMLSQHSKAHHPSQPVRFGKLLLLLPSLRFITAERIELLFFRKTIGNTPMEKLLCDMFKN
MT1-MMP act inh: inhibitors of human MT1-MMP activation; P50281; HT1080 RFP-PRO-GFP cells, GFP/RFP ratio fluorescence, overnight; percent of plate control window, DMSO zero; GFP/RFP ratio change, % at 20 µM; 0.061% of 360,000 active;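 active = GFP/RFP ratio change of at least 30% with cell ATP level not reduced by more than half and red fluorescence within 50% of control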
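Test system: HT1080 cells expressing an RFP-PRO-GFP fluorescent reporter construct / Compound dosing: single-point 20 µM compound, 1% DMSO / Schedule: cells overnight before dosing, compound overnight, 37 °C, 5% CO2 / Evaluation: GFP/RFP fluorescence ratio / Control set: DMSO and RFP-L50D-GFP cell wells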
HCV core dimer: blocks dimerization of HCV core protein. TR-FRET GST/Flag-core106 dimerization, 1536-well. inhibition, % at 5 µM. 0.33% of 300,000 active. AID 1899;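 active = inhibition above the mean of all tested compounds plus 3 SD, set per screening campaign, cut at about 45% in these data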
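Test system: GST/Flag-tagged HCV core106 proteins; Medium: KF-containing HEPES buffer, pH 7.45, DTT, CHAPS, BSA; Times: compound-protein-antibody incubation 4 h at 22.5 °C; Detection: TR-FRET 671 and 617 nm emission; Benchmarks: wells lacking GST-core106 and wells with excess unlabelled core106.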
NR2E3 ag-2: activates human photoreceptor nuclear receptor NR2E3. Q9Y5X4. GST-NR2E3/biotin-RetCOR TR-FRET, 1536-well. inhibition of corepressor binding, % at 4.78 µM. 0.12% of 320,000 active. AID 2300;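 active = percent inhibition above the cutoff of mean plus 3 SD of all tested compounds, set per screening campaign, cut at about 20% in these data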;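 note: 0% = DMSO wells and 100% = biotin wells as full block of FRET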
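Format: 1536-well format; test system: GST-NR2E3 and biotin-RetCOR proteins; read-out basis: percent inhibition of TR-FRET ratio; timing: 5 h incubation at 4 °C; detection: time-resolved FRET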
NR2E3 ag confirm: NR2E3 (human) agonism, confirmation | AID 2379 | cell-free NR2E3 corepressor release, TR-FRET, 5 h | activation (reported as inhibition), % at 3.98 µM | shares compounds with NR2E3 ag-2 | 39% of 360 active; in the data active = activation above about 20%
PPARg-NCOR2 ag: releases PPARgamma from NCOR2 in NR2E3 counter-screen | shares compounds with NR2E3 ag-2 | AID 504787 | inhibition, % at 3.98 µM | TR-FRET PPARg-NCOR2 coregulator interaction, biochemical | 45% of 360 active; in the data active = inhibition above about 20%;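 note: 0% = DMSO vehicle and 100% = wells without protein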
* marks the source's active call; other numbers are inactive results; / = no result shown. This is a sample that favours compounds with a hit; in the whole collection about 1.1% have one here.

SMILES | Vif inh | DAGLB inh | NR2E3 ag-1 | MT1-MMP act inh | HCV core dimer | NR2E3 ag-2 | others
CCOC(=O)c1c(NS(=O)(=O)c2ccccc2)n(CCCOC)c2nc3ccccc3nc12 | -9.2 | -5.0 | 2.8 | / | 6.9 | 38.4* | NR2E3 ag confirm=1.3;PPARg-NCOR2 ag=-8.9
Cc1ccc(CN2Cc3ccc(Br)cc3-n3nncc3C2)cc1 | 10.0 | / | -29.8 | 0.9 | / | /
C/C(=N\N1CCCCCC1)c1c(O)n(-c2ccc(C)cc2)c(=O)[nH]c1=O | 68.0* | 0.8 | -13.1 | 4.5 | 12.5 | 3.2
COC1/C=C/C=C(\C)Cc2cc(O)c(Cl)c(c2)N(C)C(=O)CC(OC(=O)C(C)C)C2(C)OC2C(C)C2CC1(O)NC(=O)O2 (stereo not given) | 64.1* | 2.5 | 33.5 | 14.8 | / | /
O=C1C(=O)c2ccccc2-c2ccccc21 | 3.2 | -31.8 | 67.6 | -21.9 | 44.4 | 36.6* | NR2E3 ag confirm=39.4*;PPARg-NCOR2 ag=83.5*
COCCNC(=O)c1c(NC(=O)c2ccc(Br)o2)n(Cc2ccccc2)c2nc3ccccc3nc12 | -11.3 | 1.0 | -5.5 | -139.5 | 18.6 | 22.7* | NR2E3 ag confirm=-2.0;PPARg-NCOR2 ag=4.5
Cc1cc(/C=C2\C(=O)NC(=O)N(Cc3ccco3)C2=O)c(C)n1-c1ccc(O)cc1 | -0.4 | 5.0 | 21.0 | -22.8 | 46.8* | 4.2
CC(C)(C)n1nnnc1C(CCc1ccccc1)N1CCC2(CC1)C(=O)NCN2c1ccccc1 (stereo not given) | -6.2 | / | -23.1 | -5.3 | / | /
CC(=O)N(C)C1=Nc2ccc(Cl)cc2C(c2ccccc2)=[N+]([O-])C1 | 3.4 | 0.7 | -20.7 | 2.3 | / | /
CCN1C(=O)/C(=C/c2ccc3c(c2)CCN3CCCCl)C(=O)NC1=S | 3.2 | 7.7 | -14.7 | 6.4 | 84.1* | 1.6
Cc1ccc(-[n+]2c(Cc3nn(-c4ccccc4)c(C)[n+]3-c3ccc(C)cc3)nn(-c3ccccc3)c2C)cc1 | / | 0.1 | -9.5 | -1.0 | / | /
O=C1C(=O)c2cccc3cccc1c23 | 6.8 | 1.0 | 2.4 | 1.4 | -11.2 | 0.1
CCC(c1nnnn1-c1ccc(OC)cc1)N1CCC2(CC1)C(=O)NCN2c1ccccc1 (stereo not given) | -9.6 | / | -12.7 | 0.1 | / | /
COc1cc(C2c3cc4c(cc3CC3COC(=O)C32)OCO4)cc(OC)c1OC (stereo not given) | 86.7* | -4.6 | 11.7 | 18.2 | / | /
COC(=O)C1(F)C(=O)NC(=O)NC1O (stereo not given) | / | / | 4.2 | 9.6 | / | /
O=C1NC(=S)N(C2CC2)C(=O)/C1=C/c1ccc2c(c1)CCN2CCCCl | -2.3 | 4.1 | -19.1 | -2.9 | 35.2 | -5.5
Cc1nc2ccccn2c1P(=S)(c1ccccc1)c1ccccc1 | -19.8 | / | 17.5 | 0.9 | / | /
O=c1[nH]c2ccccc2n1C1CCN(C(c2cc3ccccc3o2)c2nnnn2-c2ccc3c(c2)OCCO3)CC1 (stereo not given) | / | / | 21.7 | -30.7 | / | /
O=C1NCN(c2ccccc2)C12CCN(C(c1cccc3ccccc13)c1nnnn1C1CCCCC1)CC2 (stereo not given) | -3.5 | / | 10.9 | -1.5 | / | /
COc1ccc(-n2nnnc2C(CCSC)N2CCC3(CC2)C(=O)NCN3c2ccccc2)cc1 (stereo not given) | -3.3 | / | -10.1 | 0.9 | / | /

Screening results as filed in PubChem.
